Source: ChEMBL document CHEMBL1133717, “Soft drugs. 12. Design, synthesis, and evaluation of soft bufuralol analogues” (J Med Chem, 2000)

Tests used:
Assay type in all cases: ADME
[1] = Half-life in rat blood evaluated by enzymatic hydrolysis
Outline: (§1)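 Incubation in fresh heparinized male Sprague-Dawley rat blood (used within 30 min) at 37.0 ± 0.1 °C, compound added in methanol at 1:10. Timed samples were quenched in cold methanol and centrifuged; the supernatant (12 µM final) was analysed by HPLC for ester and acid metabolite.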

[2] = Half-life was evaluated by chemical hydrolysis
Outline: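 pH 12.0 buffer (0.01 N NaOH, isotonic phosphate 0.5 mM) at 37.0 ± 0.1 °C, with an initial ester concentration of 120 µM. Timed samples were quenched 1:10 in cold methanol (12 µM final) and analysed by HPLC. The pseudo-first-order rate constant came from a linear regression of ln(peak area) versus time, and the half-life was derived from it.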

[3] = Evaluated for apparent pseudo first-order hydrolytic rate constant(K) in chemical hydrolysis
Rattus norvegicus = species on record: Rattus norvegicus; assay: Evaluation of apparent pseudo-first-order hydrolytic rate constant(k) by enzymatic hydrolysis in rat blood at 37+/-0.1 degree Centigrade
Outline: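 Freshly drawn heparinized blood from male Sprague-Dawley rats, used within 30 min. Compound in methanol (0.1 mL) was mixed with blood (0.9 mL) at 37.0 ± 0.1 °C. Timed aliquots were mixed with cold methanol, frozen and centrifuged (24 000 rpm, 3 min), giving a final sample concentration of 12 µM. Ester loss was followed by HPLC of the supernatant, and the pseudo-first-order k was obtained from ln(peak area) versus time.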

[4] = Half-life in rat blood; evaluated by enzymatic hydrolysis; outline: as §1

Compound | half-life [1] [min] | half-life [2] [min] | k [3] [min⁻¹] | k (Rattus norvegicus) [min⁻¹] | half-life [4] [min]
COC(=O)Cc1cccc2cc(C(O)CNC(C)(C)C)oc12 (centres undefined) | < 0.15 | 7.2 | 0.096 |  | 
CC(C)(C)NCC(O)c1cc2cccc(CC(=O)OCCC34C[C@H]5C[C@@H](C3)C[C@@H](C4)C5)c2o1 (some centres undefined) | < 0.15 | 150 | 0.0016 |  | 
CC(C)OC(=O)Cc1cccc2cc(C(O)CNC(C)(C)C)oc12 (centres undefined) | 16.6 | 45.7 | 0.015 | 0.0417 | 
CCOC(=O)Cc1cccc2cc(C(O)CNC(C)(C)C)oc12 (centres undefined) |  | 8.2 | 0.084 |  | < 0.15
CC(C)(C)NCC(O)c1cc2cccc(CC(=O)OC(C)(C)C)c2o1 (centres undefined) | 99 | 75.7 | 0.091 | 0.007 | 
CSCOC(=O)Cc1cccc2cc(C(O)CNC(C)(C)C)oc12 (centres undefined) | < 0.15 | 25 | 0.027 |  | 
CC(C)(C)NCC(O)c1cc2cccc(CC(=O)OC3CCCCC3)c2o1 (centres undefined) | 6.2 | 15.2 | 0.045 | 0.111 | 
